Assay results pooled from the literature.
Cell line: MCF7
Read-out: cell growth or viability

Structure (SMILES) | method | time | IC50 [µM]
Cc1ccc(-c2cc(-c3ccc(Cl)c(F)c3)c3c(=O)n(C)c(=O)n(C)c3n2)cc1 | MTT | 48 h | 37
Cc1nc(Nc2ccc3c(c2)/C(=C/c2ccccc2)C(=O)N3C)c2ccccc2n1 | MTT |  | 28.8
O=c1nc(-c2ccc(Nc3nnc(-c4ccc(Cl)cc4)c4ccccc34)cc2)cc(-c2ccccc2)[nH]1 | MTT | 72 h | 0.16
CC(C)NCC(COc1cccc2ccccc12)OC(=O)C=Cc1ccc(O)c(O)c1 (centres unmarked) | MTT |  | 5.37
Cc1nc(Nc2ccc3c(c2)CC(=O)N3)c2ccccc2n1 | MTT |  | 31.3
CC1CCC(C(C)C)C(OC(=O)C=Cc2ccc(O)c(O)c2)C1 (centres unmarked) | MTT |  | 28.6
Cc1nc(N(Cc2ccccc2)c2ccc3c(c2)/C(=C/c2ccccc2)C(=O)N3Cc2ccccc2)c2ccccc2n1 (mixture of isomers) | MTT |  | 0.89
COc1cc2c3c(n(CCCNCCO)c(=O)c2cc1OC)-c1nc2c(cc1C3=O)OCO2 |  | 72 h | 0.369
Cc1nc2ccc(CN(C)c3ccc(C(=O)N[C@@H](CCC(=O)O)C(=O)O)s3)cc2c(=O)[nH]1 | MTT | 48 h | 1.98
O=C(C=Cc1ccccc1)Nc1cc(-c2ccnc(N3CCC(O)CC3)c2)ccn1 | MTT | 72 h | 2.51
COc1ccc(-c2cc(-c3ccccc3Cl)c3c(=O)[nH]c(=O)[nH]c3n2)cc1 | MTT | 48 h | 17.5
COc1cc2c3c(n(CCCNC(C)C)c(=O)c2cc1OC)-c1nc2c(cc1C3=O)OCO2 |  | 72 h | 0.318
Cc1nc(Nc2ccc3c(c2)C(C)(C)C(=O)N3C)c2ccccc2n1 | MTT |  | 36.3
COc1ccc(-c2cc(-c3cccc(Br)c3)c3c(=O)n(C)c(=O)n(C)c3n2)cc1 | MTT | 48 h | 13.5
CN(Cc1cnc2nc(N)nc(N)c2n1)c1ccc(C(=O)N[C@@H](CCC(=O)O)C(=O)O)cc1 | MTT |  | 19
COc1cc2ncnc(Nc3ccc4c(c3)/C(=C/c3ccccc3)C(=O)N4C)c2cc1OC | MTT |  | 7.84
Cc1ccc(-c2cc(-c3ccc(N(C)C)cc3)c3c(=O)n(C)c(=O)n(C)c3n2)cc1 | MTT | 48 h | 15.8
CC(C)CS(=O)(=O)NCc1cccc(-c2ccc3c(NC(=O)CC4CC4)n[nH]c3c2)c1 | ATP luminescence | 48 h | 42
COc1ccc(-c2cc(-c3c(OC)cccc3OC)c3c(=O)[nH]c(=O)[nH]c3n2)cc1 | MTT | 48 h | 32.3
Cc1nc(N(C)c2ccc3c(c2)/C(=C/c2ccccc2Cl)C(=O)N3C)c2ccccc2n1 | MTT |  | 10.8
